Values after ≈ are worked out from the molar mass of the structure shown.
Experiments:
[1] = Selectivity index, ratio of TC50 for MDCK cells to IC50 for Influenza A virus (A/Tianjinjinnan/15/2009/H1N1); type: toxicity, cell-based; conditions: dog, read-out: Selectivity Index
Summary of the method: (§1)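 Selectivity index = TC50 (MDCK, 48 h visual cytotoxicity) / IC50 from the 40 h CPE-inhibition assay for the given strain.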

Influenza A virus [2] = assay: Antiviral activity against Influenza A virus A/hanfang/359/95(H3N2) infected in MDCK cells assessed as inhibition of virus-induced cytopathicity after 40 hrs; type: functional, organism-based
Summary of the method: (§2)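 CPE reduction in MDCK cells: cells grown 24 h at 37 °C, 5% CO2, then infected and held 2 h at 37 °C before the inoculum was removed. Threefold serial drug dilutions (8 levels from 20 mg/mL DMSO stocks) were added and incubated 40 h at 37 °C. CPE inhibition was scored against cell and virus controls to give IC50. Ribavirin and oseltamivir were the controls.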

[3] = Selectivity index, ratio of TC50 for MDCK cells to IC50 for Influenza A virus A/hanfang/359/95(H3N2); type: toxicity, cell-based; conditions: dog, read-out: Selectivity Index; summary of the method: as §1
[4] = Cytotoxicity against MDCK cells after 48 hrs; type: cell-based, Canis lupus familiaris; conditions: dog, read-out: TC50
Summary of the method: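 MDCK cells seeded at 25000 per well and cultured 24 h at 37 °C, 5% CO2. Threefold dilutions were added to the monolayer and culture continued 48 h. Cytopathic changes were recorded by observation, and TC50 was calculated by the Reed & Muench method.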

Influenza A virus [5] = assay: Antiviral activity against Influenza A virus (A/FM/1/1947(H1N1)) infected in MDCK cells assessed as inhibition of virus-induced cytopathicity after 40 hrs; type: functional, organism-based; conditions: A/Fort Monmouth/1/1947(H1N1); summary of the method: as §2
Influenza B virus [6] = assay: Antiviral activity against Influenza B virus jifang/13/97 infected in MDCK cells assessed as inhibition of virus-induced cytopathicity after 40 hrs; type: functional, organism-based; conditions: jifang/13/97, MDCK; summary of the method: as §2
[7] = Selectivity index, ratio of TC50 for MDCK cells to IC50 for Influenza B virus jifang/13/97; type: toxicity, cell-based; conditions: dog, read-out: Selectivity Index; summary of the method: as §1
Influenza B virus [8] = assay: Ratio of ribavirin IC50 to compound IC50 for Influenza B virus jifang/13/97 infected in MDCK cells; type: functional
Influenza B virus [9] = assay: Antiviral activity against Influenza B virus jifang/13/97 infected in MDCK cells assessed as inhibition of plaque formation after 3 to 4 days by crystal violet staining-based assay; type: functional, organism-based; conditions: jifang/13/97, MDCK
Summary of the method: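 Plaque reduction: MDCK monolayers in 12-well plates were PBS-washed and infected with influenza B in trypsin-free maintenance medium for 2 h at 37 °C, 5% CO2. Inoculum was removed and the cells washed three times. A 1.5% agarose/MEM overlay with trypsin (2 μg/ml) and drug was added. After 3-4 days, crystal violet (0.5%) plaque counts against no-drug wells gave IC50 by Reed & Muench. Ribavirin was the control.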

[10] = Selectivity index, ratio of TC50 for MDCK cells to IC50 for Influenza A virus (A/FM/1/1947(H1N1)); type: toxicity, cell-based; conditions: dog, read-out: Selectivity Index; summary of the method: as §1

Row | Structure (SMILES) | selectivity ratio [1] | IC50 (Influenza A virus [2]) | selectivity ratio [3] | CC50 at 48 h [4] | IC50 (Influenza A virus [5]) | IC50 (Influenza B virus [6]) | selectivity ratio [7] | Ratio IC50 (Influenza B virus [8]) | IC50 (Influenza B virus [9]) | selectivity ratio [10]
1 | C=C(C(=O)NCc1cn(Cc2ccc(Cl)c(Cl)c2)nn1)[C@@H]1CC[C@H](C)[C@@H]2CC(=O)C(C)=C2C1 | 3 | 17.5 µg/mL (≈ 35.9 µM) | 4.1 | 66.7 µg/mL (≈ 137 µM) | ≥ 17.2 µg/mL | 6.79 µg/mL (≈ 13.9 µM) | 9.9 | >4 | – | –
2 | C=C(C(=O)OCc1cn(C2C=CCCC2)nn1)[C@@H]1CC[C@H](C)[C@@H]2CC(=O)C(C)=C2C1 (some centres undefined) | – | > 7.41 µg/mL | – | 22.2 µg/mL (≈ 54.3 µM) | 2.82 µg/mL (≈ 6.89 µM) | ≥ 5.14 µg/mL | ≥ 4.3 | – | 3.28 µg/mL (≈ 8.01 µM) | 8
3 | C=C(C(=O)OCc1cn(Cc2ccccc2F)nn1)[C@@H]1CC[C@H](C)[C@@H]2CC(=O)C(C)=C2C1 | – | > 22.2 µg/mL | – | 66.7 µg/mL (≈ 152 µM) | > 22.2 µg/mL | 2.26 µg/mL (≈ 5.17 µM) | 29.7 | >4 | 0.91 µg/mL (≈ 2.08 µM) | –
4 | C=C(C(=O)NCc1cn(Cc2ccccc2Cl)nn1)[C@@H]1CC[C@H](C)[C@@H]2CC(=O)C(C)=C2C1 | – | > 7.41 µg/mL | – | 38.5 µg/mL (≈ 85 µM) | > 7.41 µg/mL | 1.71 µg/mL (≈ 3.77 µM) | 22.5 | >4 | 0.21 µg/mL (≈ 0.464 µM) | –
5 | C=C(C(=O)NCc1cn(Cc2ccc(F)cc2)nn1)[C@@H]1CC[C@H](C)[C@@H]2CC(=O)C(C)=C2C1 | – | > 66.7 µg/mL | – | 116 µg/mL (≈ 265 µM) | ≥ 66.7 µg/mL | 3.92 µg/mL (≈ 8.98 µM) | 43.8 | >4 | 0.73 µg/mL (≈ 1.67 µM) | –
6 | NC(=O)c1ncn([C@@H]2O[C@H](CO)[C@@H](O)[C@H]2O)n1 [RIBAVIRIN] | 185 | 5.59 µg/mL (≈ 22.9 µM) | 213 | – | 1.92 µg/mL (≈ 7.86 µM) | 7.84 µg/mL (≈ 32.1 µM) | 206 | – | 3.27 µg/mL (≈ 13.4 µM) | 820
